Data as given in publication PMC5033715 (International journal of toxicology, 2016).
Where “and” joins values, the source holds several entries; their conditions need not be identical. Equal entries are not always repeated. Entries after “also recorded” stand apart in the source; their conditions may differ. Where two headings read alike, the source gives them in different places. Marks after values point to notes of the source that are not given here.

Key:
LANCL2 = conditions: cited from earlier work
[1] = system: adult Sprague Dawley male rats; assay: Single dose study; type: in vivo, rat; conditions: for tBILI, mean plasma: control 0.10; for ALT, mean plasma: control 39; for AST, mean plasma: control 69; for ALP, mean plasma: control 300
How it was run: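 After a 12 h fast, rats received vehicle or one 500 mg/kg oral gavage. Separate satellite rats (3 treated, 4 control per time point) were euthanized with intraperitoneal pentobarbital 200 mg/kg at 2, 4, 8 and 14 days. Blood was run through a haematology and chemistry panel including ALT, AST, bilirubin, glucose, BUN, creatinine, electrolytes, cholesterol and proteins; group means are reported.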

[2] = Solubility for intravenous administration; type: physicochemical; conditions: at concentrations required for IV administration of the test dose
[3] = system: adult Sprague Dawley male rats; assay: Repeated dose study; type: in vivo, rat; conditions: 80 mg/kg/day over 14 days
[4] = system: adult Sprague Dawley male rats; assay: Single dose study; type: in vivo, rat
How it was run: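 Rats were fasted 12 h, then given one oral gavage of vehicle or 500 mg/kg as a 100 mg/mL suspension; n=10. The functional observational battery was scored at baseline (day −3 or −4), 4 h, and days 1, 7 and 14. Quantal and categorical endpoints were compared by Fisher's exact test. Continuous endpoints (body weight, grip strength and others) were analysed by mixed model with rat as random effect, giving least-squares means per time point.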

[5] = Blood concentrations after single high dose; type: in vivo, rat
mouse models of colitis = conditions: cited from earlier work
[6] = system: adult Sprague Dawley male rats; assay: Single dose study; type: in vivo, rat; conditions: single oral 500 mg/kg; 2, 4, 8 or 14 days post-dosing
How it was run: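 Satellite rats given vehicle or a single 500 mg/kg oral dose were euthanized (pentobarbital 200 mg/kg ip) at 2, 4, 8 and 14 days. Brain, kidney, liver, adrenal, testes, stomach, intestines, duodenum, pancreas, heart, lungs, spleen, thymus and rib were sectioned at 5 μm and H&E stained, n=3. A board-certified veterinary pathologist examined them unblinded by light microscopy.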

[7] = system: adult Sprague Dawley male rats; assay: Repeated dose study; type: in vivo, rat; conditions: 80 mg/kg/day for 14 days; days 4, 8, 14, 21
[8] = Pharmacokinetic experiment, single 80 mg/kg oral dose, plasma LC-MS/MS; type: in vivo, rat; conditions: for Geometric mean of plasma concentration (95% lower and upper confidence limits) / Plasma concentration, Median (minimum; maximum): n=3
How it was run: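 Adult male Sprague-Dawley rats with indwelling jugular catheters, caged singly and acclimated 5 days, were fasted 12 h and given 80 mg/kg by oral gavage. Catheter blood was drawn at 0.5–48 hr, at least 3 rats per time point. EDTA plasma was acetonitrile-extracted with reserpine internal standard and assayed by LC-MS/MS (C18, duplicates; LLOQ 0.2 ng/ml). Median concentrations gave kel, Vd, Cl and T½. Cmax and Tmax were read from the curve, and ka from a one-compartment fit.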

[9] = system: adult Sprague Dawley male rats; assay: Repeated dose study; type: in vivo, rat; conditions: for O_REAR (rears during observation period), least squares means (95% confidence interval): 80 mg/kg/day
How it was run: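 Male Sprague-Dawley rats (200–250 g) were housed 2 per cage on a reverse light cycle and fasted 12 h before dosing. They received vehicle or 80 mg/kg (20 mg/mL suspension) by oral gavage daily for 14 days, then 7 drug-free days; n=10, 8 at day 21. FOB ran at baseline (day −3/−4) and days 3, 7, 14 and 21. It covered quantal/categorical endpoints (Mantel-Haenszel chi-square, 2 blocks) and continuous endpoints (weight, temperature, rotarod, grip, foot splay) as mixed-model least-squares means.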

[10] = Day 2 after single oral 500 mg/kg
[11] = Day 4 after single oral 500 mg/kg
[12] = Day 8 after single oral 500 mg/kg
[13] = Day 14 after single oral 500 mg/kg

SMILES: CC1=CC(=O)CC(C)(C)[C@@]1(O)/C=C/C(C)=C\C(=O)O [Abscisic acid]
- LANCL2 binding (LANCL2; leads to elevation of intracellular cAMP, activation of PKA): binds to LANCL2

SMILES: O=C(c1cccc(-c2nc3ccccc3[nH]2)n1)N1CCN(C(=O)c2cccc(-c3nc4ccccc4[nH]3)n2)CC1 [BT-11, piperazine-1,4-diylbis((6-(1H-benzo[d]imidazo-2-y)pyridin-2-yl)methanone)]
- tBILI, mean plasma [1, 10]: 0.20^a mg/dL
- ALT, mean plasma [1, 10]: 126^a IU/L
- AST, mean plasma [1, 10]: 269^a IU/L
- ALP, mean plasma [1, 10]: 376^a IU/L
- tBILI, mean plasma [1, 11]: 0.23^a mg/dL
- ALT, mean plasma [1, 11]: 52^a IU/L
- AST, mean plasma [1, 11]: 106^a IU/L
- ALP, mean plasma [1, 11]: 294^a IU/L
- tBILI, mean plasma [1, 12]: 0.13 ^a mg/dL
- ALT, mean plasma [1, 12]: 53^a IU/L
- AST, mean plasma [1, 12]: 80^a IU/L
- ALP, mean plasma [1, 12]: 288 ^a IU/L
- tBILI, mean plasma [1, 13]: 0.10^a mg/dL
- ALT, mean plasma [1, 13]: 41^a IU/L
- AST, mean plasma [1, 13]: 67^a IU/L
- ALP, mean plasma [1, 13]: 265^a IU/L
- solubility [2]: too insoluble to administer by the intravenous route; also recorded: relatively insoluble; also recorded: insufficiently soluble to be given IV
- histopathologic evidence of toxic injury [3]: no histopathologic evidence of toxic injury
- weight difference vs control ([4]; 14 days after single 500 mg/kg bolus dose): < 4%
- hind grip strength, least squares mean ([4]; day 1 after single oral 500 mg/kg, control 0.46, p=0.0272): 0.40
- weight, least squares mean ([4]; day 14 after single oral 500 mg/kg, control 264.46, p=0.0006): 254.71
- FOB quantal endpoints, treated vs control ([4]; single oral 500 mg/kg): no differences
- behavioral evidence of detrimental effects ([4]; single oral 500 mg/kg, 2 weeks observation): No obvious behavioral evidence of detrimental effects
- FOB categorical endpoints, treated vs control ([4]; single oral 500 mg/kg, time points beyond baseline): did not differ
- tolerability ([4]; single oral bolus of 500 mg/kg): well-tolerated
- blood concentration, individual samples ([5]; 2 hr after 500 mg/kg oral): 32 ng/mL and 3.1 ng/mL and 13 ng/mL
- blood concentration, individual samples ([5]; 4 hr after 500 mg/kg oral): 17 ng/mL and 15 ng/mL and 6.7 ng/mL
- blood concentration, individual samples ([5]; 22 hr after 500 mg/kg oral): 3.0 ng/mL and 9.6 ng/mL and 3.3 ng/mL
- inflammatory F4/80+ CD11b+ macrophages and effector Th1 cells in the gut mucosa (mouse models of colitis; 3 mouse models of colitis): decreased numbers
- lowest dose with therapeutic efficacy (mouse models of colitis; 3 validated mouse models of colitis): 8 mg/kg/day
- Th1 cells and Th17 cells in the spleen and MLN (mouse models of colitis; mouse colitis): decreased the levels
- colonic expression of IL-10 and LANCL2 (mouse models of colitis; oral, dose-dependent): up-regulated
- colonic expression of TNFα (mouse models of colitis; oral, dose-dependent): down-regulated
- reduction in gut inflammation (mouse models of colitis; oral, mice, 3 mouse models of colitis/IBD): 90%
- lowest (minimal) efficacious dose (mouse models of colitis; oral, mice): 8 mg/kg
- reduction of colonic lesions (mouse models of colitis; oral, mice, doses 80 mg/kg and as low as 8 mg/kg): 4 X
- histopathologic comparison, vehicle control vs BT-11-exposed [6]: No significant differences
- LANCL2 binding (LANCL2): binds LANCL2
- clinical pathological examination of blood samples, control vs test [7]: did not reveal any clinical or statistical differences
- time to steady state (97% level) after repeated dosing ([8]; 5 × T ½, assuming single-compartment, dose-independent pharmacokinetics): approximately 15 hr
- Geometric mean of plasma concentration (95% lower and upper confidence limits) ([8]; 0.5 hr after 80 mg/kg oral): 14.60 (2.94; 72.53) ng/ml
- Plasma concentration, Median (minimum; maximum) ([8]; 0.5 hr after 80 mg/kg oral): 12.18 (8.55; 29.89) ng/ml
- Geometric mean of plasma concentration (95% lower and upper confidence limits) ([8]; 1 hr after 80 mg/kg oral): 23.99 (4.66; 123.40) ng/ml
- Plasma concentration, Median (minimum; maximum) ([8]; 1 hr after 80 mg/kg oral): 20.95 (13.42; 49.11) ng/ml
- Geometric mean of plasma concentration (95% lower and upper confidence limits) ([8]; 2 hr after 80 mg/kg oral): 19.65 (4.28; 90.23) ng/ml
- Plasma concentration, Median (minimum; maximum) ([8]; 2 hr after 80 mg/kg oral): 16.88 (11.65; 38.62) ng/ml
- Geometric mean of plasma concentration (95% lower and upper confidence limits) ([8]; 4 hr after 80 mg/kg oral): 8.24 (1.89; 35.94) ng/ml
- Plasma concentration, Median (minimum; maximum) ([8]; 4 hr after 80 mg/kg oral): 11.07 (4.16; 12.14) ng/ml
- Geometric mean of plasma concentration (95% lower and upper confidence limits) ([8]; 8 hr after 80 mg/kg oral): 5.24 (2.16; 12.73) ng/ml
- Plasma concentration, Median (minimum; maximum) ([8]; 8 hr after 80 mg/kg oral): 4.33 (4.20; 7.91) ng/ml
- Geometric mean of plasma concentration (95% lower and upper confidence limits) ([8]; 12 hr after 80 mg/kg oral): 1.84 (1.39; 2.45) ng/ml
- Plasma concentration, Median (minimum; maximum) ([8]; 12 hr after 80 mg/kg oral): 1.83 (1.65; 2.07) ng/ml
- Geometric mean of plasma concentration (95% lower and upper confidence limits) ([8]; 16 hr after 80 mg/kg oral): 2.31 (0.12; 44.19) ng/ml
- Plasma concentration, Median (minimum; maximum) ([8]; 16 hr after 80 mg/kg oral): 1.40 (0.99; 8.98) ng/ml
- Geometric mean of plasma concentration (95% lower and upper confidence limits) ([8]; 20 hr after 80 mg/kg oral): 1.06 (0.29; 3.90) ng/ml
- Plasma concentration, Median (minimum; maximum) ([8]; 20 hr after 80 mg/kg oral): 1.39 (0.58; 1.49) ng/ml
- Geometric mean of plasma concentration (95% lower and upper confidence limits) ([8]; 24 hr after 80 mg/kg oral): 0.95 (0.04; 21.25) ng/ml
- Plasma concentration, Median (minimum; maximum) ([8]; 24 hr after 80 mg/kg oral): 1.01 (0.26; 3.22) ng/ml
- Geometric mean of plasma concentration (95% lower and upper confidence limits) ([8]; 48 hr after 80 mg/kg oral): 1.57 (0.47; 5.31) ng/ml
- Plasma concentration, Median (minimum; maximum) ([8]; 48 hr after 80 mg/kg oral): 1.90 (0.90; 2.27) ng/ml
- Cmax (maximal concentration) ([8]; single 80 mg/kg oral, estimated from graph of median plasma concentrations): 21 ng/mL
- Half-life (T ½) ([8]; single 80 mg/kg oral, median values 0.5-8 hr, 80 mg/kg): 3 h
- FOB quantal endpoints, treated vs control ([9]; 80 mg/kg/day oral for 14 days): No quantal differences
- behavioral evidence of detrimental effects ([9]; 80 mg/kg/day oral, 2 weeks of treatment and 1 week post-dosing): No behavioral evidence of detrimental effects
- weight and hind grip, treated vs control ([9]; 14 daily oral doses of 80 mg/kg, to day 21): no significant differences
- O_REAR (rears during observation period), least squares means (95% confidence interval) ([9]; Study day 3, control 29.17, P=0.4916): 27.23 (13.90-40.57)
- O_REAR (rears during observation period), least squares means (95% confidence interval) ([9]; Study day 7, control 27.97, P=0.1985): 24.33 (11.00-37.67)
- O_REAR (rears during observation period), least squares means (95% confidence interval) ([9]; Study day 14, control 30.27, P=0.0273): 23.93 (10.60-37.27)
- tolerability ([9]; oral, 14 days at 80 mg/kg (cumulative dose 1,120 mg/kg)): well-tolerated

SMILES: O=C(Nc1cccc(-c2nc3ccccc3[nH]2)c1)c1ccc(C(=O)Nc2cccc(-c3nc4ccccc4[nH]3)c2)cc1 [CID247228, N^1,N^4-bis(3-(1H-benzo[d]imidazo-2-yl)phenyl)terephthalamide, reference compound]
- anti-inflammatory activity in mice with colitis (mouse models of colitis; oral): potent oral anti-inflammatory therapeutic
- LANCL2 binding (LANCL2): ligand of LANCL2
